Laboratory results taken from ChEMBL document CHEMBL4715744, “Concise synthesis of carbazole-1,4-quinones and evaluation of their antiproliferative activity against HCT-116 and HL-60 cells” (Eur J Med Chem, 2016).

Experiments:
HCT-116 = experiment: Cytotoxicity against human HCT-116 cells assessed as reduction in cell viability incubated for 48 hrs by MTT assay; format: functional, cell-based; settings: HCT-116, 48 h
Outline: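 Antiproliferative test on HCT-116 colon tumour cells, read out by MTT; activity expressed as IC50.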

HL-60 = experiment: Cytotoxicity against human HL-60 cells assessed as reduction in cell viability incubated for 48 hrs by WST-1 assay; format: functional, cell-based; settings: HL-60, 48 h
Outline: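 HL-60 promyelocytic leukaemia cells, with proliferation read out by WST-1; activity expressed as IC50.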

With `O=C1C=CC(=O)c2c1[nH]c1ccccc21` as the compound, how does the IC50 (HCT-116) read?
Its IC50 is 763 nM.

And the IC50 (HL-60)?
Its IC50 is 1000 nM.

What does the source list for `CC1=CC(=O)c2[nH]c3ccc(C(F)(F)F)cc3c2C1=O`?
IC50 (HCT-116): 921 nM; IC50 (HL-60): 1130 nM

With `CC1=CC(=O)c2[nH]c3ccc(F)cc3c2C1=O` as the compound, how does the IC50 (HCT-116) read?
Its IC50 is 2700 nM.

And the IC50 (HL-60)?
Its IC50 is 4400 nM.

`COc1cc2[nH]c3c(c2cc1OC)C(=O)C(C)=CC3=O` was tested. Which IC50 (HCT-116) did it give?
The IC50 was 4090 nM.

What about the IC50 (HL-60) of the same compound?
Its IC50 is 8950 nM.

For `CC1=CC(=O)c2[nH]c3cc(Cl)ccc3c2C1=O`, which IC50 (HCT-116) is on record?
The IC50 was 895 nM.

And the IC50 (HL-60)?
Its IC50 is greater than 10000 nM.

What does the source list for `COCn1c2c(c3ccccc31)C(=O)C=C(C)C2=O`?
IC50 (HCT-116): > 10000 nM; IC50 (HL-60): > 10000 nM

`COc1cc(OC)c2c3c([nH]c2c1)C(=O)C=C(C)C3=O` was tested. Which IC50 (HCT-116) did it give?
Its IC50 is greater than 10000 nM.

What about the IC50 (HL-60) of the same compound?
The IC50 was 7260 nM.

With `COCn1c2c(c3ccccc31)C(=O)C=CC2=O` as the compound, how does the IC50 (HCT-116) read?
The IC50 was 1310 nM.

What about the IC50 (HL-60) of the same compound?
The IC50 was 1380 nM.

For `CC1=CC(=O)c2[nH]c3cc([N+](=O)[O-])ccc3c2C1=O`, which IC50 (HCT-116) is on record?
The IC50 was 1370 nM.

And the IC50 (HL-60)?
Its IC50 is 1580 nM.

Which results are given for `COc1cc(OC)c2[nH]c3c(c2c1)C(=O)C(C)=CC3=O`?
IC50 (HCT-116): 3600 nM; IC50 (HL-60): 3820 nM

Which IC50 (HCT-116) does the source give for `CC1=CC(=O)c2[nH]c3cc(C)ccc3c2C1=O` here?
The IC50 was 1000 nM.

What about the IC50 (HL-60) of the same compound?
Its IC50 is 6930 nM.

With `COc1ccc(OC)c2c3c([nH]c12)C(=O)C=C(C)C3=O` as the compound, how does the IC50 (HCT-116) read?
Its IC50 is 1840 nM.

And the IC50 (HL-60)?
Its IC50 is 2270 nM.

Which IC50 (HCT-116) does the source give for `CC1=CC(=O)c2[nH]c3ccc([N+](=O)[O-])cc3c2C1=O` here?
The IC50 was 569 nM.

What about the IC50 (HL-60) of the same compound?
Its IC50 is 1030 nM.

For `CC1=CC(=O)c2[nH]c3cc(F)ccc3c2C1=O`, which IC50 (HCT-116) is on record?
The IC50 was 1000 nM.

And the IC50 (HL-60)?
The IC50 was 1470 nM.

With `COc1ccc2[nH]c3c(c2c1OC)C(=O)C(C)=CC3=O` as the compound, how does the IC50 (HCT-116) read?
Its IC50 is greater than 10000 nM.

And the IC50 (HL-60)?
Its IC50 is greater than 10000 nM.

With `CC1=CC(=O)c2[nH]c3cc4ccccc4cc3c2C1=O` as the compound, how does the IC50 (HCT-116) read?
The IC50 was greater than 10000 nM.

What about the IC50 (HL-60) of the same compound?
The IC50 was 5270 nM.

What does the source list for `CC1=CC(=O)c2[nH]c3cc(C(F)(F)F)ccc3c2C1=O`?
IC50 (HCT-116): > 10000 nM; IC50 (HL-60): 6020 nM

Which results are given for `COCn1c2c(c3ccccc31)C(=O)C(C)=CC2=O`?
IC50 (HCT-116): 6490 nM; IC50 (HL-60): 3920 nM

`CC1=CC(=O)c2[nH]c3ccc4ccccc4c3c2C1=O` was tested. Which IC50 (HCT-116) did it give?
Its IC50 is greater than 10000 nM.

And the IC50 (HL-60)?
The IC50 was greater than 10000 nM.

For `CC1=CC(=O)c2[nH]c3ccc(C)cc3c2C1=O`, which IC50 (HCT-116) is on record?
The IC50 was 2030 nM.

What about the IC50 (HL-60) of the same compound?
Its IC50 is greater than 10000 nM.

With `COc1ccc2[nH]c3c(c2c1)C(=O)C(C)=CC3=O` as the compound, how does the IC50 (HCT-116) read?
Its IC50 is 1600 nM.

And the IC50 (HL-60)?
Its IC50 is 3410 nM.

`COc1ccc2c3c([nH]c2c1)C(=O)C=C(C)C3=O` was tested. Which IC50 (HCT-116) did it give?
The IC50 was 992 nM.

What about the IC50 (HL-60) of the same compound?
The IC50 was 1750 nM.

With `CC1=CC(=O)c2[nH]c3ccc(Cl)cc3c2C1=O` as the compound, how does the IC50 (HCT-116) read?
The IC50 was 2210 nM.

And the IC50 (HL-60)?
Its IC50 is 1280 nM.

How did the IC50 (HCT-116) turn out when `CC1=CC(=O)c2[nH]c3ccccc3c2C1=O` [MURRAYAQUINONE A] was run?
The IC50 was 3720 nM.

What about the IC50 (HL-60) of the same compound?
The IC50 was 3020 nM.
